From ChEMBL document CHEMBL1133361, “Synthesis and biological activity of peptidyl aldehyde urokinase inhibitors” (Bioorg Med Chem Lett, 2000)
Blank lines part the entries; values can stand above or below the compound they belong to.

Assays:
[1] = Apparent terminal elimination half-life in dog after administration of 20 mg/kg dose through peroral route; type: ADME, organism-based, Canis lupus familiaris; set-up: dose 20 mg/kg, route oral; details: in vivo, po
Procedure, shortened: (§1)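 Conscious dogs (n=3) were given a single 20 mg/kg oral dose. Plasma drug levels were quantified by solid-phase extraction followed by HPLC mass spectrometry, and elimination half-life, Cmax and AUC were derived from the plasma concentration-time profile.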

[2] = Maximum concentration in rat plasma after administration of 50 mg/kg dose through subcutaneous route; details: sc
Plasminogen = Plasminogen (Homo sapiens, UniProt P00747); assay: The compound was tested in vitro for its inhibitory activity against human Plasmin enzyme, activity expressed as IC50
Plasminogen, sequence (P00747 97-580 limits assumed): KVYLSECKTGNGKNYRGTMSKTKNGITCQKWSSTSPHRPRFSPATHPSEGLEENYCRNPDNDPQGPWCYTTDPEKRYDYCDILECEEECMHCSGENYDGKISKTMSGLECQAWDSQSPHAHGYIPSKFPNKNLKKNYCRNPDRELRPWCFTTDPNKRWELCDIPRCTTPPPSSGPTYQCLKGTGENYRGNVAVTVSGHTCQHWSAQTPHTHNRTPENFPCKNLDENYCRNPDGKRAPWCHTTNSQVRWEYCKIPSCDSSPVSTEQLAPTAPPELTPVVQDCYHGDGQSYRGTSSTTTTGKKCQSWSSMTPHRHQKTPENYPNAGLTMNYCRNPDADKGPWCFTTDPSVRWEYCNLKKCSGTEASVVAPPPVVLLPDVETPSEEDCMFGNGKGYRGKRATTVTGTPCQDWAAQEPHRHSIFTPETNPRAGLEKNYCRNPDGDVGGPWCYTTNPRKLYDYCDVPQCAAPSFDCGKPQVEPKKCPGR
Plasminogen, sequence (P00747 581-810 limits assumed): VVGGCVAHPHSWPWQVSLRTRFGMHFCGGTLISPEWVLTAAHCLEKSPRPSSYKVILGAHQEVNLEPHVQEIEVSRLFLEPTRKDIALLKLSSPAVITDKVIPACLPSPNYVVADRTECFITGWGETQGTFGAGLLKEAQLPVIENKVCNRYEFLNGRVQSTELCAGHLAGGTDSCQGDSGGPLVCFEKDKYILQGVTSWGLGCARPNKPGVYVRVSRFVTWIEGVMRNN

[3] = target: Tissue-type plasminogen activator (Homo sapiens, UniProt P00750); assay: The compound was tested in vitro for its inhibitory activity against human t-PA enzyme, activity expressed as IC50
Tissue-type plasminogen activator, sequence (P00750 whole entry): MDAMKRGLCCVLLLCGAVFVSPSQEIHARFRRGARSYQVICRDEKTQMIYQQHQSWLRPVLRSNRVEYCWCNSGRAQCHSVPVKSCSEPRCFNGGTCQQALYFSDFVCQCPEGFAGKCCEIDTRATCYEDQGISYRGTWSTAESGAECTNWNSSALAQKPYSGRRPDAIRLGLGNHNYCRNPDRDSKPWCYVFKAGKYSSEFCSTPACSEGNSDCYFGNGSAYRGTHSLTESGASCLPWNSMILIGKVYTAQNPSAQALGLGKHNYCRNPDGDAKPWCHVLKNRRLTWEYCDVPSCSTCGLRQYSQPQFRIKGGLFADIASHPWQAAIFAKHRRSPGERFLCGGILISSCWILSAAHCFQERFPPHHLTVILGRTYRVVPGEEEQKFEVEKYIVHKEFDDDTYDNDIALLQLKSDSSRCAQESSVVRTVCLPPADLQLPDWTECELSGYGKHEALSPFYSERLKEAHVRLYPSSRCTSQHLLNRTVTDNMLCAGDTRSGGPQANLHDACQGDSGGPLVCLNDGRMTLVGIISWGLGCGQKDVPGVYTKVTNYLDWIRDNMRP
Procedure, shortened: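 Human t-PA (1 nM final) was tested for cleavage of chromogenic substrate Pefachrome t-PA. IC50 was taken as the inhibitor concentration giving 50% inhibition of substrate cleavage.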

[4] = Area under curve in rat plasma after administration of 50 mg/kg dose through subcutaneous route; details: sc
[5] = Area under curve in dog after administration of 20 mg/kg dose through peroral route; type: ADME, organism-based, Canis lupus familiaris; set-up: dose 20 mg/kg, route oral; details: in vivo, po; procedure, shortened: as §1
[6] = Total concentration in rat plasma after administration of 50 mg/kg dose through subcutaneous route; details: sc
[7] = Maximum concentration in rat plasma after administration of 50 mg/kg dose through subcutaneous route; type: ADME, organism-based; set-up: dose 50 mg/kg, route subcutaneous; details: sc
Procedure, shortened: (§2)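 Rats (n=3) received 50 mg/kg subcutaneously. Plasma was sampled over 24 h after dosing the parent aldehyde, or over 30 h after dosing its carbonate prodrug, with parent and prodrug measured. Levels were quantified by solid-phase extraction and HPLC mass spectrometry, and half-life and Cmax were taken from the concentration-time profile.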

[8] = target: Urokinase-type plasminogen activator (Homo sapiens, UniProt P00749); assay: The compound was tested in vitro for its inhibitory activity against human urokinase enzyme, activity expressed as IC50
[9] = Maximum concentration in dog after administration of 20 mg/kg dose through peroral route; type: ADME, organism-based, Canis lupus familiaris; set-up: dose 20 mg/kg, route oral; details: in vivo, po; procedure, shortened: as §1
[10] = Apparent terminal elimination half-life in rat plasma after administration of 50 mg/kg dose through subcutaneous route; details: sc
[11] = Apparent terminal elimination half-life in rat plasma after administration of 50 mg/kg dose through subcutaneous route; type: ADME, organism-based; set-up: dose 50 mg/kg, route subcutaneous; details: sc; procedure, shortened: as §2
[12] = Apparent terminal elimination half-life in rat plasma after administration of 50 mg/kg dose through subcutaneous route; details: sc; remark: listed apart in the source

IC50 (Plasminogen): 904 nM | IC50 [3]: > 2500 nM
Compound: C[C@H](NC(=O)[C@@H](CO)NC(=O)OCc1ccccc1)C(=O)N[C@H]1CCCN(C(=N)N)C1O (some centres not stated)

IC50 (Plasminogen): > 2500 nM | IC50 [3]: > 2500 nM | IC50 [8]: > 2500 nM
Compound: C[C@H](NC(=O)[C@@](C)(CO)NC(=O)OCc1ccccc1)C(=O)N[C@H]1CCCN(C(=N)N)C1O (some centres not stated)

IC50 (Plasminogen): 482 nM | IC50 [3]: > 2500 nM | IC50 [8]: 11 nM
Compound: N=C(N)N1CCC[C@H](NC(=O)C2CCN2C(=O)[C@@H](CO)NC(=O)OCc2ccccc2)C1O (some centres not stated)

IC50 (Plasminogen): 1170 nM | IC50 [3]: > 2500 nM
Compound: C[C@H](NC(=O)[C@@H](CO)NS(=O)(=O)c1ccccc1)C(=O)N[C@H]1CCCN(C(=N)N)C1O (some centres not stated)

IC50 (Plasminogen): 699 nM | IC50 [3]: > 2500 nM | IC50 [8]: 261 nM
Compound: CC(O)[C@@H](NC(=O)OCc1ccccc1)C(=O)N[C@@H](C)C(=O)N[C@H]1CCCN(C(=N)N)C1O (some centres not stated)

Second part, the compound before the results:

Compound: CC(C)COC(=O)N[C@H](CO)C(=O)N[C@@H](C)C(=O)N[C@H]1CCCN(C(=N)N)C1O.O=C(O)C(F)(F)F (some centres not stated)
half-life [1]: 0.85 h | Cmax [2]: 4700 ng/mL | IC50 (Plasminogen): 1460 nM | IC50 [3]: > 2500 nM | AUC [4]: 44500 ng·h/mL | AUC [5]: 38900 ng·h/mL | Tmax [6]: 2.33 h | Cmax [7]: 4700 ng/mL | IC50 [8]: 23.1 nM | Cmax [9]: 22900 ng/mL | half-life [10]: 5 h | half-life [11]: 5 h

Compound: CC(C)COC(=O)N[C@H](COC(=O)O)C(=O)N[C@@H](C)C(=O)N[C@H]1CCCN(C(=N)N)C1O.O=C(O)C(F)(F)F (some centres not stated)
Cmax [2]: 2300 ng/mL | AUC [4]: 38600 ng·h/mL | Tmax [6]: 2.67 h | half-life [12]: 10.7 h

Compound: C[C@@H](NC(=O)[C@@H](CO)NC(=O)OCc1ccccc1)C(=O)N[C@H]1CCCN(C(=N)N)C1O (some centres not stated)
IC50 (Plasminogen): > 2500 nM | IC50 [3]: > 2500 nM | IC50 [8]: > 2500 nM

Compound: C[C@H](NC(=O)[C@@H](CO)NS(=O)(=O)Cc1ccccc1)C(=O)N[C@H]1CCCN(C(=N)N)C1O (some centres not stated)
IC50 (Plasminogen): 275 nM | IC50 [3]: > 2500 nM | IC50 [8]: 5.1 nM

Compound: N=C(N)N1CCCC(NC(=O)[C@H]2CCCN2C(=O)C(CO)NC(=O)OCc2ccccc2)C1O (some centres not stated)
IC50 (Plasminogen): 125 nM | IC50 [3]: > 2500 nM

Compound: C[C@H](NC(=O)[C@@H](CO)NS(=O)(=O)CCc1ccccc1)C(=O)N[C@H]1CCCN(C(=N)N)C1O (some centres not stated)
IC50 (Plasminogen): 367 nM | IC50 [3]: > 2500 nM | IC50 [8]: 3.1 nM

Compound: N=C(N)N1CCC[C@@H](NC(=O)[C@H]2CCCCN2C(=O)[C@@H](CO)NC(=O)OCc2ccccc2)C1O (some centres not stated)
IC50 [3]: > 2500 nM | IC50 [8]: 101 nM
